Data: ChEMBL document CHEMBL3352280, “Modulation of cAMP-specific PDE without emetogenic activity: new sulfide-like PDE7 inhibitors” (J Med Chem, 2014)
pIC50: −log10 of the molar value. The source made the active and inactive calls. The rule behind the calls is not given here.

Columns and labels:
[1] = biological target: T1, High affinity 3',5'-cyclic-AMP phosphodiesterase 7A (Homo sapiens, UniProt Q13946); experiment: Inhibition of human recombinant PDE7A1 assessed as inhibition of hydrolysis of [3H]cAMP at 10 uM after 20 mins by scintillation proximity assay
Summary of the method: (§1)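 Scintillation proximity assay with human recombinant enzyme: PDE7A1 0.02 U, PDE3A 0.02 U, PDE7B 0.5 U, PDE8A 0.5 U. Enzyme incubated with 5 nCi [3H]cAMP and inhibitor in kit buffer for 20 min at 30 °C. SPA beads added and shaken 1 h at room temperature, settled 30 min, radioactivity counted.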

[2] = biological target: T1, High affinity 3',5'-cyclic-AMP phosphodiesterase 7A; experiment: Inhibition of human recombinant PDE7A1 assessed as inhibition of hydrolysis of [3H]cAMP after 20 mins by scintillation proximity assay; summary of the method: as §1
[3] = biological target: T2, 3',5'-cyclic-AMP phosphodiesterase 7B (Homo sapiens, UniProt Q9NP56); experiment: Inhibition of human recombinant PDE7B assessed as inhibition of hydrolysis of [3H]cAMP at 10 uM after 20 mins by scintillation proximity assay; summary of the method: as §1
[4] = biological target: cGMP-inhibited 3',5'-cyclic phosphodiesterase 3A (Homo sapiens) (UniProt Q14432); experiment: Inhibition of human recombinant PDE3A assessed as inhibition of hydrolysis of [3H]cAMP at 10 uM after 20 mins by scintillation proximity assay; summary of the method: as §1
[5] = biological target: T3, 3',5'-cyclic-AMP phosphodiesterase 4D (Homo sapiens, UniProt Q08499); experiment: Inhibition of human recombinant PDE4D3 assessed at 10 uM after 60 mins by IMAP fluorescence polarization assay
[6] = biological target: T4, 3',5'-cyclic-AMP phosphodiesterase 4B (Homo sapiens, UniProt Q07343); experiment: Inhibition of human recombinant PDE4B2 assessed at 10 uM after 60 mins by IMAP fluorescence polarization assay
SH-SY5Y [7] = experiment: Cytoprotective activity against 6-OHDA-induced death of human SH-SY5Y cells pretreated for 1 hr at 10 uM measured 16 hrs post 6-OHDA challenge by MTT assay; format: functional, cell-based
Summary of the method: (§2)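 Human neuroblastoma SH-SY5Y grown in F12/EMEM with 2 mM glutamine, 1% nonessential amino acids and 15% FBS at 37 °C, 5% CO2. Semiconfluent cells pretreated 1 h with compound, then 6-OHDA (35 μM) added for 16 h. Viability by MTT (0.5 mg/mL, 4 h), SDS/HCl solubilisation, absorbance 595 nm. Mean ± SD of three experiments.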

Astrocyte [8] = experiment: Inhibition of LPS-induced NO production in rat astrocytes; format: functional, cell-based
Astrocyte [9] = experiment: Inhibition of LPS-induced NO production in rat astrocytes treated for 1 hr at 10 uM before LPS challenge measured after 24 hrs by Griess assay; format: functional, cell-based
Summary of the method: (§3)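 After 2 days, cells were pretreated with compound (10 μM), then LPS (10 μg/mL) was added for 24 h. Nitrite in the supernatant was measured by Griess reagent (15 min, room temperature, absorbance 492/540 nm). Mean ± SD of three experiments.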

Microglia = experiment: Inhibition of LPS-induced NO production in rat microglia treated for 1 hr at 10 uM before LPS challenge measured after 24 hrs by Griess assay; format: functional; summary of the method: as §3
Mus musculus [10] = experiment: Emetogenic potential in surrogate emesis CD1 mouse model assessed as effect on xyclacine/ketamine-induced loss of righting reflex at 1 mg/kg, sc; format: ADME, organism-based; set-up: dose 1 mg/kg, route subcutaneous; conditions: in vivo
Summary of the method: (§4)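 Male CD1 mice (25–30 g) anesthetized ip with xylazine 10 mg/kg plus ketamine 100 mg/kg. Test agent or vehicle given sc 15 min later in 60% PEG/saline (0.1 mL/10 g). Duration of anesthesia is timed to return of righting reflex. Mean ± SEM, n = 10–19 per group, ANOVA with Dunnett post hoc test.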

Mus musculus [11] = experiment: Emetogenic potential in surrogate emesis CD1 mouse model assessed as effect on xyclacine/ketamine-induced loss of righting reflex at 1 mg/kg, sc; conditions: in vivo
[12] = biological target: T2, 3',5'-cyclic-AMP phosphodiesterase 7B; experiment: Inhibition of human recombinant PDE7B assessed as inhibition of hydrolysis of [3H]cAMP after 20 mins by scintillation proximity assay; summary of the method: as §1
[13] = biological target: Dual specificity calcium/calmodulin-dependent 3',5'-cyclic nucleotide phosphodiesterase 1A (Homo sapiens) (UniProt P54750); experiment: Inhibition of human recombinant PDE1A assessed at 10 uM after 60 mins by IMAP fluorescence polarization assay
Summary of the method: (§5)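 Fluorescence polarization IMAP assay. PDE1 at 2 U and PDE9 at 0.05 U, incubated with 1 nM fluorescein-cAMP (or fluorescein-cGMP for PDE5) plus inhibitor for 60 min at ambient temperature. Stopped with IMAP binding reagent, stood 1 h, FP ratio read. IC50 from a sigmoidal fit of FP versus log concentration. Means ± SD of two experiments with duplicates.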

[14] = biological target: cGMP-specific 3',5'-cyclic phosphodiesterase (Homo sapiens) (UniProt O76074); experiment: Inhibition of human recombinant PDE5A assessed at 10 uM after 60 mins by IMAP fluorescence polarization assay; summary of the method: as §5
[15] = biological target: High affinity cAMP-specific and IBMX-insensitive 3',5'-cyclic phosphodiesterase 8A (Homo sapiens) (UniProt O60658); experiment: Inhibition of PDE8A (unknown origin) at 10 uM; summary of the method: as §1
[16] = biological target: High affinity cGMP-specific 3',5'-cyclic phosphodiesterase 9A (Homo sapiens) (UniProt O76083); experiment: Inhibition of human recombinant PDE9A assessed at 10 uM after 60 mins by IMAP fluorescence polarization assay; summary of the method: as §5
SH-SY5Y [17] = experiment: Cytoprotective activity against 6-OHDA-induced death of human SH-SY5Y cells pretreated for 1 hr at 30 uM measured 16 hrs post 6-OHDA challenge by MTT assay; format: functional, cell-based; conditions: 10 uM, in the assay text read “10 uM” for “30 uM”; summary of the method: as §2
Mus musculus [18] = experiment: Emetogenic potential in surrogate emesis CD1 mouse model assessed as effect on xyclacine/ketamine-induced loss of righting reflex at 2.5 to 10 mg/kg, sc; format: ADME, organism-based; set-up: dose 2.5-10 mg/kg, route subcutaneous; conditions: in vivo; summary of the method: as §4
[19] = biological target: cAMP and cAMP-inhibited cGMP 3',5'-cyclic phosphodiesterase 10A (Homo sapiens) (UniProt Q9Y233); experiment: Inhibition of human recombinant PDE10A assessed at 10 uM after 20 mins by scintillation proximity assay
Phosphodiesterase 7 = Phosphodiesterase 7 (Homo sapiens, UniProt Q13946+Q9NP56); experiment: Inhibition of PDE7 in human SH-SY5Y cells assessed as increase in CREB phosphorylation at 10 uM by Western blot analysis
Mus musculus [20] = experiment: Emetogenic potential in surrogate emesis CD1 mouse model assessed as effect on xyclacine/ketamine-induced loss of righting reflex at 5 mg/kg, sc; format: ADME, organism-based; set-up: dose 5 mg/kg, route subcutaneous; conditions: in vivo; summary of the method: as §4
[21] = biological target: T3, 3',5'-cyclic-AMP phosphodiesterase 4D; experiment: Inhibition of human recombinant PDE4D3 assessed after 60 mins by IMAP fluorescence polarization assay
[22] = biological target: T4, 3',5'-cyclic-AMP phosphodiesterase 4B; experiment: Inhibition of human recombinant PDE4B2 assessed after 60 mins by IMAP fluorescence polarization assay

T4 sequence (Q07343 whole entry): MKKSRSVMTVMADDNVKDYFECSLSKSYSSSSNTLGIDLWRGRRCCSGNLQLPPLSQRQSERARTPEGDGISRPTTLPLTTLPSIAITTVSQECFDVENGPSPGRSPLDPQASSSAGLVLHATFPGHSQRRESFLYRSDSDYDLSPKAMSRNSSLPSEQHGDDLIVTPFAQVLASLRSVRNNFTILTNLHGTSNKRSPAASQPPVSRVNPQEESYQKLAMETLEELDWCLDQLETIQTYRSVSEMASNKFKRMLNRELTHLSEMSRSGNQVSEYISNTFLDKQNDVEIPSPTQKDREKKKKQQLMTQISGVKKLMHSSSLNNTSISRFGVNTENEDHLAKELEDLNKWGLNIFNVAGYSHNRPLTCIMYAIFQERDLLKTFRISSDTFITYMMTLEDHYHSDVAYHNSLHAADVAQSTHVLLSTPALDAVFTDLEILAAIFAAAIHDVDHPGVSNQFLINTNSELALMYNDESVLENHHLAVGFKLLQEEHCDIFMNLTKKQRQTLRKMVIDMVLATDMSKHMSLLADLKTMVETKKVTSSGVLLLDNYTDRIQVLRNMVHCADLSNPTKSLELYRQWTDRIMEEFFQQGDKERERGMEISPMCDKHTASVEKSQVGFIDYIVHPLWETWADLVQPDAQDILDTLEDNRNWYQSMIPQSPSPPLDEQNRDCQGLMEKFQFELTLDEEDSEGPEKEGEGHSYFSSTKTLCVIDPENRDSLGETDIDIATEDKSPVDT
T3 sequence (Q08499 whole entry): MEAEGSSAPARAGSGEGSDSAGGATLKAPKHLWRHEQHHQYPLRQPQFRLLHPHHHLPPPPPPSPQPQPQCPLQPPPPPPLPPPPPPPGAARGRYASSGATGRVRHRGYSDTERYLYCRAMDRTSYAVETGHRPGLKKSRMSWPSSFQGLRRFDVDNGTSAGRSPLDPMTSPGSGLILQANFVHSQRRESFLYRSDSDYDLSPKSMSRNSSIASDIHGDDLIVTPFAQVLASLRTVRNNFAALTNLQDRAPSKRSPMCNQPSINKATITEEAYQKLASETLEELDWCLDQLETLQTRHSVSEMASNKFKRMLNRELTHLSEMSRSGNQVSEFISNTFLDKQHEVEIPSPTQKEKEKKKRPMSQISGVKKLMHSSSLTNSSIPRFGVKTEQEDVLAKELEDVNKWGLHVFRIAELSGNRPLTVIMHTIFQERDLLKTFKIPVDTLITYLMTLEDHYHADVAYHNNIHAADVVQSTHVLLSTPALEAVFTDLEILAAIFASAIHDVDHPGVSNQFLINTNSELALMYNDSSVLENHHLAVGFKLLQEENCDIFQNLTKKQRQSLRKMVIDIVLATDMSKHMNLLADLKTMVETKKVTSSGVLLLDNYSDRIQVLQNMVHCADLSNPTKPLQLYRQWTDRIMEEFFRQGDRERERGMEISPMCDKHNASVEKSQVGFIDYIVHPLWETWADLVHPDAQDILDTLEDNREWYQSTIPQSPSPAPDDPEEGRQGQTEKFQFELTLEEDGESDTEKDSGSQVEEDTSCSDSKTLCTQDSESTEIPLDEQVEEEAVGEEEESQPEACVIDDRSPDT
T2 sequence (Q9NP56 whole entry): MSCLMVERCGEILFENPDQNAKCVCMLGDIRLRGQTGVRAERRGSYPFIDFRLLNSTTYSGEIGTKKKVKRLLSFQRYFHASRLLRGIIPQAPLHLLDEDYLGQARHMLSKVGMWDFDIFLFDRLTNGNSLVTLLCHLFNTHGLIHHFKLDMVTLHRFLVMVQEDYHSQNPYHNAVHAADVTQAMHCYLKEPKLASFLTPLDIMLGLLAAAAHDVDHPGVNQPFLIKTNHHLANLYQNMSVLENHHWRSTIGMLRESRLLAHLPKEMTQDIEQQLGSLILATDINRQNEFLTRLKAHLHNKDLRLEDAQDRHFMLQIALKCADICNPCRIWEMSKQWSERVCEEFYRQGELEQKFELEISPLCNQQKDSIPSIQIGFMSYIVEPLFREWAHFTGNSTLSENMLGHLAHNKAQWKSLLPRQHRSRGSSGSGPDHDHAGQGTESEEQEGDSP
Sequence of cGMP-inhibited 3',5'-cyclic phosphodiesterase 3A (Homo sapiens) (Q14432 whole entry): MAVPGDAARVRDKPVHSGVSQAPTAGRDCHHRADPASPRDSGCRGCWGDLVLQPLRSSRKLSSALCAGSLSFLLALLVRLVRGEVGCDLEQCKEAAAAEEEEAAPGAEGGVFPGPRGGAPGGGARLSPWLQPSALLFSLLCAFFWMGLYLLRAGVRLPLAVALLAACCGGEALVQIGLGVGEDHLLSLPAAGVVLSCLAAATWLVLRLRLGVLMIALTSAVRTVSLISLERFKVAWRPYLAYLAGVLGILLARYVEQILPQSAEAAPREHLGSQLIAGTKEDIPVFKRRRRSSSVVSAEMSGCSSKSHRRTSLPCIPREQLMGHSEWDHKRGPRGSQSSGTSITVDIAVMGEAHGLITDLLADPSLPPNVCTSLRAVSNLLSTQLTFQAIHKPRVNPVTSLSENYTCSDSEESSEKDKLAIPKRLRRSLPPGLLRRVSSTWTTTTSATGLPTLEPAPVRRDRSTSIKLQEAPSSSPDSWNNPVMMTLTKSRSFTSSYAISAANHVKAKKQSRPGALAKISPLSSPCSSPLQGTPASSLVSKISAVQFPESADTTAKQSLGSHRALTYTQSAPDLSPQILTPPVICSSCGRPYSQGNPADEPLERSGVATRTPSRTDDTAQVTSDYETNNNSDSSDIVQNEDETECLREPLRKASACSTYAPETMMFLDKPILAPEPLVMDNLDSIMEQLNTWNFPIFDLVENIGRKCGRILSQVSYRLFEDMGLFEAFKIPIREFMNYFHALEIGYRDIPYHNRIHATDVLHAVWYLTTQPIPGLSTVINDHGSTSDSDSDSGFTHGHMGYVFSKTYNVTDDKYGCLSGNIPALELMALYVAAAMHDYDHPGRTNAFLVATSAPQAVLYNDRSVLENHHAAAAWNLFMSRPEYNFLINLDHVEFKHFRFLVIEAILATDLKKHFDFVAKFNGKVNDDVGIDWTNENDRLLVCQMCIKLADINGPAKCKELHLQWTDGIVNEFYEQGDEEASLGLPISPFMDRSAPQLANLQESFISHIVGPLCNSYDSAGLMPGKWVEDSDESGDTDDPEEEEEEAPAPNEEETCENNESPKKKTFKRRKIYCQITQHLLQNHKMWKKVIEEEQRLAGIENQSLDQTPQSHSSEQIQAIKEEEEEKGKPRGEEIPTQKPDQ
T1 sequence (Q13946 whole entry): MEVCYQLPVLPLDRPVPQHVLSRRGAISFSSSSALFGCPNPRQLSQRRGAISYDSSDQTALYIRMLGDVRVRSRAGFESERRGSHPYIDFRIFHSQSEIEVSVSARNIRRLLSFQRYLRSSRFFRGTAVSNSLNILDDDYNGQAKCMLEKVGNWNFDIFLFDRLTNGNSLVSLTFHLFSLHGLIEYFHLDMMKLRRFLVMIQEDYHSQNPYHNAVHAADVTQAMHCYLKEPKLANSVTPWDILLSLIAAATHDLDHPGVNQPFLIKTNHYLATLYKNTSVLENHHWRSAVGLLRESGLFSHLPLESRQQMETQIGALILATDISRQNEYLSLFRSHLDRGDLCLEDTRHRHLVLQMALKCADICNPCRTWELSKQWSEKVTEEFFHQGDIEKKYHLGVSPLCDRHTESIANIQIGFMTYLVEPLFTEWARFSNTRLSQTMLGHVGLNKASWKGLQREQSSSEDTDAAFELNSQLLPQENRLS
Sequence of cAMP and cAMP-inhibited cGMP 3',5'-cyclic phosphodiesterase 10A (Homo sapiens) (Q9Y233 whole entry): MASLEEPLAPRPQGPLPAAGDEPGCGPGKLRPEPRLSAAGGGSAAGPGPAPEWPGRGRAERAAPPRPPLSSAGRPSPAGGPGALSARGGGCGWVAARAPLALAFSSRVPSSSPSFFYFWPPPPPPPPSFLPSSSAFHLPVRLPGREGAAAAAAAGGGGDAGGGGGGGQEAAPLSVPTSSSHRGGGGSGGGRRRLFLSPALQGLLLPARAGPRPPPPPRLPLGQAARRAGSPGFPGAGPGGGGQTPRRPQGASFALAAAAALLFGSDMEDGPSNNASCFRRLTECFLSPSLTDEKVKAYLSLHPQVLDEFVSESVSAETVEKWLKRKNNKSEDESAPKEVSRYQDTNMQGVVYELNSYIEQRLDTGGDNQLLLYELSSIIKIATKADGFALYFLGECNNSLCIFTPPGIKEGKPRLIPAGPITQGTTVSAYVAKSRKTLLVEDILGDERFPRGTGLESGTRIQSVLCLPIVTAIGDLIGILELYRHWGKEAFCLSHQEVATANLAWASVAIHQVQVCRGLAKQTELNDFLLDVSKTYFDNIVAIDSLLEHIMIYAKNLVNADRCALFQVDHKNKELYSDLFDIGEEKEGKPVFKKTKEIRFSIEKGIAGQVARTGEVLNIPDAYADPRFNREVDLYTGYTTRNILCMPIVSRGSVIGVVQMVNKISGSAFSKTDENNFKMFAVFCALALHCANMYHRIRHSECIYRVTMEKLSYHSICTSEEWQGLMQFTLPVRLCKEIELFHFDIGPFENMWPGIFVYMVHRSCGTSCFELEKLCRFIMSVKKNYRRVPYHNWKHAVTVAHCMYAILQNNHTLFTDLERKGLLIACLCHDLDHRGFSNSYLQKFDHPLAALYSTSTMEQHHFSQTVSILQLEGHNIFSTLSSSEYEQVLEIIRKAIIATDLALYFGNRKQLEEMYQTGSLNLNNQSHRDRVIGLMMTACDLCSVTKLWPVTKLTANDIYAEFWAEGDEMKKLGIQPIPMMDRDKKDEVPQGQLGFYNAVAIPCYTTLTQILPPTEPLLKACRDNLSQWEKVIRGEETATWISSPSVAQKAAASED
Sequence of Phosphodiesterase 7 (Q13946 whole entry, looked up): as the sequence (Q13946 whole entry) above
Sequence of Phosphodiesterase 7 (Q9NP56 whole entry, looked up): as the sequence (Q9NP56 whole entry) above

Row | SMILES | inhibition [1] [%] | pIC50 [2] | inhibition [3] [%] | inhibition [4] [%] | inhibition [5] [%] | inhibition [6] [%] | pIC50 [12] | inhibition [13] [%] | inhibition [14] [%] | inhibition [15] [%] | inhibition [16] [%] | inhibition [19] [%] | Activity (Phosphodiesterase 7) | Activity (SH-SY5Y [7]) | inhibition (Astrocyte [9]) | inhibition (Microglia) | Activity (Mus musculus [10]) | other results
1 | COc1ccc(C2CNC(=O)C2)cc1OC1CCCC1 (configuration not stated) [ROLIPRAM] | 3.1 |  |  | 9.42 |  |  |  |  |  |  |  |  |  |  |  |  | Toxic | Activity (Mus musculus [11]): Toxic
2 | O=C(Nc1c(Cl)cncc1Cl)c1ccc(OC(F)F)c(OCC2CC2)c1 [ROFLUMILAST] |  |  |  |  |  |  |  |  |  |  |  |  |  |  |  |  | Toxic | Activity (Mus musculus [20]): Toxic

Second part, led by results:

Row | inhibition [1] [%] | pIC50 [2] | inhibition [3] [%] | inhibition [4] [%] | inhibition [5] [%] | inhibition [6] [%] | pIC50 [12] | inhibition [13] [%] | inhibition [14] [%] | inhibition [15] [%] | inhibition [16] [%] | inhibition [19] [%] | Activity (Phosphodiesterase 7) | SMILES | Activity (SH-SY5Y [7]) | inhibition (Astrocyte [9]) | inhibition (Microglia) | Activity (Mus musculus [10]) | other results
3 | 69 | 5.89 | 39 | 44 | 24 | 35 |  |  |  |  |  |  |  | O=[N+]([O-])c1ccc(Sc2ccccn2)c(Cl)c1 | Active | Active | Active |  | inhibition (Astrocyte [8]): Active
4 | 81 | 6.43 | 82 | 37 | 7 | 4 | 5.52 | 36 | 28 | 1.2 | 7 | 57.5 | inactive | Nc1ccc(Sc2ccc(Cl)cc2[N+](=O)[O-])cc1 | Active | Active | Active |  | Activity (SH-SY5Y [17]): Active; Activity (Mus musculus [18]): Non-toxic
5 | 85 | 6.74 | 94 | 27 | 65 | 69 | 6.22 | 39 | 21 | 2.4 | 1 | 29.4 | inactive | O=[N+]([O-])c1ccc(Sc2ccncc2)c(Cl)c1 | Active | Active | Active |  | pIC50 [21]: 5.14; pIC50 [22]: 5.18
